The target in data set [1] is GABA-A receptor; alpha-1/beta-3/gamma-2 (Homo sapiens) (UniProt P14867+P18507+P28472). In words: Modulation of recombinant GABA alpha1beta3gamma2 receptor (unknown origin) expressed in Xenopus laevis oocytes assessed as change in GABA-induced EC(3 to 6) current at 1 uM by two-electrode voltage clamp assay. The class given is cell-based. In outline: (§1)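 Xenopus laevis oocytes expressing α1, α2, α3 or α5 β3γ2 GABAARs were recorded by two-electrode voltage clamp. Modulation of the GABA EC3-6 current (taken as 100%) was tested at 100 nM, 1 μM and 10 μM in the same cells. Values are mean ± SEM, n = 3–4.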

For data set [2], the target named is T1, GABA-A receptor; alpha-3/beta-3/gamma-2 (Homo sapiens) (UniProt P18507+P28472+P34903). In words: Modulation of recombinant GABA alpha3beta3gamma2 receptor (unknown origin) expressed in Xenopus laevis oocytes assessed as change in GABA-induced EC(3 to 6) current by two-electrode voltage clamp assay. Format: cell-based. In outline: as §1
On the technique in general: In two-electrode clamp one electrode senses voltage and the other passes current.

The target of data set [3] is T1, GABA-A receptor; alpha-3/beta-3/gamma-2 (Homo sapiens). Put plainly: Modulation of recombinant GABA alpha3beta3gamma2 receptor (unknown origin) expressed in Xenopus laevis oocytes assessed as change in GABA-induced EC(3 to 6) current at 100 nM by two-electrode voltage clamp assay. Format: cell-based. The method, boiled down:
as §1

Data set [4] deals with Liver. In words: Metabolic stability in human liver microsomes assessed as compound remaining at 4 uM measured after 30 mins in presence of NADPH by LC-MS/MS analysis. The conditions noted are these: 0.5 h. The class given is ADME, microsome. In outline: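 Human, mouse or rat liver microsomes were incubated with compound at 4 μM final for 30 min at 37 °C (n = 1). Percent of parent remaining was quantified by LC-MS/MS.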
In general terms: Microsomes from liver hold many membrane-bound enzymes, among them those of drug oxidation.

Data set [5] is described as follows: Total plasma concentration in Sprague-Dawley rat at 10 mg/kg, ip measured after 4 hrs. The class given is ADME, organism-based. In outline: (§2)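 Rats were given 10 mg/kg i.p. (n = 3), and total plasma and brain concentrations were measured at 4 h. Unbound concentrations were calculated as Fu × total concentration, and Kp,uu = Cu,brain/Cu,plasma.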
Data set [6] in a line: Cytotoxicity against HEK293T cells assessed as viable cells measured after 18 hrs by CellTiter-Glo assay. The class given is cell-based, HEK-293T. The conditions noted are these: human, read-out: LD50. The method, boiled down: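 HEK293T cells were exposed to compound for 18 h (n = 4). Viable cells were quantified with CellTiter-Glo, and LD50 was derived.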
In general terms: Cellular ATP, detected with luciferase, serves as a proxy for viable cell number.

Data set [7] concerns the target GABA-A receptor; alpha-5/beta-3/gamma-2 (Homo sapiens) (UniProt P18507+P28472+P31644). In words: Modulation of recombinant GABA alpha5beta3gamma2 receptor (unknown origin) expressed in Xenopus laevis oocytes assessed as change in GABA-induced EC(3 to 6) current by two-electrode voltage clamp assay. The class given is cell-based. In outline:
as §1

A short description of data set [8]: Drug uptake in Sprague-Dawley rat brain at 10 mg/kg, ip measured after 4 hrs. The class given is ADME, organism-based. Conditions: read-out: Drug uptake. In outline: as §2
Data set [9] addresses T2, GABA-A receptor; alpha-3/beta-3/gamma-2 (Homo sapiens, UniProt P18507+P28472+P34903).
T2 sequence (P18507 whole entry): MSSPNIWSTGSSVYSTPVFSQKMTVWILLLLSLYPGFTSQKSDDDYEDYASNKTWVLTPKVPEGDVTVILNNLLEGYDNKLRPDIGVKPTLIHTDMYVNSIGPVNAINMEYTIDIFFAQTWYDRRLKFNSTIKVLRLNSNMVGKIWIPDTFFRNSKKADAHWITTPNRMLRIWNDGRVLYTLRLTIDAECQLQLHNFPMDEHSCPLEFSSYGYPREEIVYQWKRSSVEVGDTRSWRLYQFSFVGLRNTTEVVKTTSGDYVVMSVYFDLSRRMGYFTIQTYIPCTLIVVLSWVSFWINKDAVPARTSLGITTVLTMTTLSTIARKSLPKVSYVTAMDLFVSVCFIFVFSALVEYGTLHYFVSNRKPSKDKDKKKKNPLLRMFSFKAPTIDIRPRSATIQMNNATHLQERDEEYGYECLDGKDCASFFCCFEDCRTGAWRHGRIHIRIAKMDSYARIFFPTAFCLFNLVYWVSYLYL
T2 sequence (P28472 whole entry): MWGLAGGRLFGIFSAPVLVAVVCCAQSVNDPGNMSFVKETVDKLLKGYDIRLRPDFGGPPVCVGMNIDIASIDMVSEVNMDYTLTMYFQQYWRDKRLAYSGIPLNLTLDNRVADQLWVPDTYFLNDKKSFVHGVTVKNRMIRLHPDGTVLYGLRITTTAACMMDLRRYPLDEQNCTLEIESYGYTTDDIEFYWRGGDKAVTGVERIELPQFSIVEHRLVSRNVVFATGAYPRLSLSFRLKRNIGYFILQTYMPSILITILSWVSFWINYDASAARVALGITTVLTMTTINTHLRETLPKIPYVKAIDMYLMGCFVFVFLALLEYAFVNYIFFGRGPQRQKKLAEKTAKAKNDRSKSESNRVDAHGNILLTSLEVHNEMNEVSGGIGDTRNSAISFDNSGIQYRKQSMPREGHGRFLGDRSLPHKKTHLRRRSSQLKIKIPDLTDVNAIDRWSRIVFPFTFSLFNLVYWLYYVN
T2 sequence (P34903 whole entry): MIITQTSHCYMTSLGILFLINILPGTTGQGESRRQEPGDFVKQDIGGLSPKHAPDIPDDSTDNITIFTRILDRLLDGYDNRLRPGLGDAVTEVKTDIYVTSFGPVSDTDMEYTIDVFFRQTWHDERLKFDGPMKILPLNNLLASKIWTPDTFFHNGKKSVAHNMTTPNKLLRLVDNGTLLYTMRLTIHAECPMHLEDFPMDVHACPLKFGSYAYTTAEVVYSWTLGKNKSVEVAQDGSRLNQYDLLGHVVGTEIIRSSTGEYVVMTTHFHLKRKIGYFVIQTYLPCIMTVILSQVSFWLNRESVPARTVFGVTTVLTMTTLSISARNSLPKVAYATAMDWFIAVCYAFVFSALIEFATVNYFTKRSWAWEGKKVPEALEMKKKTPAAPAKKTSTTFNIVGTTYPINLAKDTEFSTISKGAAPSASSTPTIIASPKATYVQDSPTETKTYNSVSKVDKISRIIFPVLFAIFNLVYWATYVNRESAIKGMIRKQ
In words: Modulation of recombinant human GABA alpha3beta3gamma2 receptor expressed in HEK293 cells assessed as change in GABA-induced current at -80 mV holding potential preincubated for 3 mins followed by co-administration of GABA by electrophysiology method. Format: cell-based.

Data set [10] is described as follows: Volume of distribution at steady state in femoral artery/vein cannulated Sprague-Dawley rat at 1 mg/kg, iv administered […] as single dose by LC-MS/MS analysis. The conditions noted are these: in vivo, read-out: Vdss. Format: ADME, organism-based. In outline: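 Male Sprague-Dawley rats (n = 3 per time point) were dosed i.v. at 1 mg/kg. Plasma concentrations were measured at set time points, and Vdss was taken from the plasma concentration–time profile.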

Some results are limits rather than exact numbers.

Regarding `C#Cc1ccc2c(c1)C(c1ccccn1)=NCc1c(-c3cnco3)ncn1-2`, the Activity in [1] was 155%; in data set [2] it was “Dose-dependent effect”; in data set [3], 109%; in [7] it was “Dose-dependent effect”. For the same compound, the Stability in data set [4] turned out to be 91%. Also, the concentration at 4 h in data set [5] was 2130 nM; in [8], 2050 nM. For the same compound, in data set [6], the CC50 at 18 h is more than 100000 nM. In data set [9], the EC50 was 205 nM. Besides, in data set [10], the Vd stood at 1.4 L/kg.

The term EC50 denotes the concentration needed to bring the measured effect to its halfway point.

The record behind these values is ChEMBL document CHEMBL4041524, “Synthesis and Characterization of a Novel γ-Aminobutyric Acid Type A (GABAA) Receptor Ligand That Combines Outstanding Metabolic Stability, Pharmacokinetics, and Anxiolytic Efficacy” (J Med Chem, 2016).
